“Also recorded” adds a separate entry of the source.
Assays:
FAAH = molecular target: T1, FAAH (Mus musculus, UniProt O08914); assay: competitive ABPP, mouse brain membrane proteome; assay type: biochemical; conditions: mouse brain proteome, concentration range tested 0.001–50 μM
T1 sequence (O08914 1-579): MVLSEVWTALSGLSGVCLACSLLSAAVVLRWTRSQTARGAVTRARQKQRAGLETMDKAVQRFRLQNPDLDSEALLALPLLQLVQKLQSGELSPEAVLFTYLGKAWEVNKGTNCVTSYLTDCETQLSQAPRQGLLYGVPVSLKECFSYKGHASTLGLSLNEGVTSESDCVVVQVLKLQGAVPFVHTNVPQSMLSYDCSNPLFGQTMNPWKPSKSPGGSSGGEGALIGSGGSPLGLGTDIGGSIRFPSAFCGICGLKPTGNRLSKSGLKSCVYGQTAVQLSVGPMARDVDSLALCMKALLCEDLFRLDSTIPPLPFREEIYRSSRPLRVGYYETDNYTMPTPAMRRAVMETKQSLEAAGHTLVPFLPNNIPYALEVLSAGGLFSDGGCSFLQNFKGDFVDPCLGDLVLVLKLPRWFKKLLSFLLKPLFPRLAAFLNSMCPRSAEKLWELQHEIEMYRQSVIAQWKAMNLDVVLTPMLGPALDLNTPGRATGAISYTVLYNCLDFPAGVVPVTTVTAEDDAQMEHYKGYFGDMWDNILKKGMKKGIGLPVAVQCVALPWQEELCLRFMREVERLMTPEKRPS
In short: (§1)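 Brain (mouse or rat) or mouse lung proteomes were preincubated with the test compound, then treated with the serine hydrolase probe FP-Rh. Samples were separated by SDS-PAGE and read by in-gel fluorescence scanning. Inhibition was taken as reduced FP-Rh labelling of MAGL, ABHD6, FAAH or CES bands, and IC50 values were calculated from quantified gel bands. Three independent experiments.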

MAGL [1] = molecular target: T2, MAGL (Rattus norvegicus, UniProt Q8R431); assay: brain 2-AG hydrolytic activity from KML29-treated rats; assay type: in vivo; conditions: 4 h
T2 sequence (Q8R431 1-303): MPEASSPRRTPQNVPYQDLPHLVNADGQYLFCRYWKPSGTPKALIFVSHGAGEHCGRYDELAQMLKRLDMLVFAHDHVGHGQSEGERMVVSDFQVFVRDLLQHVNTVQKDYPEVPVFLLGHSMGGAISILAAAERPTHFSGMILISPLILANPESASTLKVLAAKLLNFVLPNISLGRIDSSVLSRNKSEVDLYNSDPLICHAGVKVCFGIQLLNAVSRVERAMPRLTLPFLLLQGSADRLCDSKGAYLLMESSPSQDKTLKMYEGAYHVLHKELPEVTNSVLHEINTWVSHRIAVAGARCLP
In short: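 Wistar rats received the test compound i.p. (1–40 mg kg−1 in saline:emulphor:ethanol 18:1:1) or vehicle and were killed after 4 h. Brain MAGL and FAAH activities were measured as hydrolysis of 2-AG and AEA, respectively. Means ± SEM, n = 3 rats/group, compared with vehicle-treated rats.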

MAGL [2] = molecular target: T2, MAGL; assay: competitive ABPP of brain from KML29-treated rats; assay type: in vivo; conditions: Wistar rats, 40 mg kg^−1 i.p., 4 h
In short: (§2)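 Wistar rats were injected i.p. with the test compound (1–40 mg kg−1) or vehicle. Vehicle was saline:emulphor:ethanol 18:1:1, with prolonged sonication and mild heating to dissolve. Rats were killed at 4 h. Brain, liver, lung and spleen proteomes were labelled with FP-Rh, separated by SDS-PAGE and scanned for in-gel fluorescence. Inhibition was scored as reduced probe labelling. n = 3 rats/group.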

hMAGL = molecular target: T3, hMAGL (Homo sapiens, UniProt Q99685); assay: competitive ABPP, proteomes of transiently transfected HEK293T cells; assay type: biochemical; conditions: read-out: IC50 (95% CI), human MAGL, transfected HEK293T cell proteome
T3 sequence (Q99685 1-303): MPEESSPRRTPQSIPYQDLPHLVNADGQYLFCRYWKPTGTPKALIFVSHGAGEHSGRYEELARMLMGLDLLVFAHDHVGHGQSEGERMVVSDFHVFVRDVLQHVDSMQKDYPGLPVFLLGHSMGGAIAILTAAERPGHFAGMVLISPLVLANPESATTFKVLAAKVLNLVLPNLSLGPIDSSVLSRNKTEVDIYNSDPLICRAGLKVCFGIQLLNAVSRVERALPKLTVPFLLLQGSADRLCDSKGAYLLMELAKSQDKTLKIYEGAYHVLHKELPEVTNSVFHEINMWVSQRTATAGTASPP

MAGL [3] = molecular target: T4, MAGL (Mus musculus, UniProt O35678); assay: gel-based ABPP of peripheral tissues from inhibitor-treated mice; assay type: in vivo; conditions: 1 mg kg^−1 p.o., 4 h, liver, lung, spleen
T4 sequence (O35678 1-303): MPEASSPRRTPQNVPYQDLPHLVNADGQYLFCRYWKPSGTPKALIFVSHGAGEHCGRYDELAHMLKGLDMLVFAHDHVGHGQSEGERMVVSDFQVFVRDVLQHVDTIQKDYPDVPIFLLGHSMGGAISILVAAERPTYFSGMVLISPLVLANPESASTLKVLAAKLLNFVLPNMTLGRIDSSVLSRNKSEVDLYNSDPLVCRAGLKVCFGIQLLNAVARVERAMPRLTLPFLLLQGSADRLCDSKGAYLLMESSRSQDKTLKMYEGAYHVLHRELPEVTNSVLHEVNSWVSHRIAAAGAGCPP

[4] = dissolution in dosing vehicle; assay type: physicochemical
In short: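 Test compound was dissolved with prolonged sonication and mild heating. Vehicle was PEG for oral dosing, or saline:emulphor:ethanol (18:1:1) for i.p. dosing.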

[5] = system: brain 2-AG, AA, AEA, PEA, OEA; assay: brain lipid profile of KML29-treated rats; assay type: in vivo, rat; conditions: 1–40 mg kg^−1 i.p., 4 h
In short: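 Wistar rats were given the test compound i.p. (1–40 mg kg−1, saline:emulphor:ethanol 18:1:1 vehicle) or vehicle and killed at 4 h. Brain 2-AG, AA, AEA, PEA and OEA levels were measured. Means ± SEM, n = 3 rats/group, with statistics against vehicle-treated rats.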

MAGL [6] = molecular target: T2, MAGL; assay: competitive ABPP, rat brain membrane proteome; assay type: biochemical
In short: as §1

MAGL [7] = molecular target: T4, MAGL; assay: competitive ABPP of brain from inhibitor-treated mice; assay type: in vivo; conditions: for blockade of MAGL activity in brain: C57Bl/6 mice, 4 h
MAGL [8] = molecular target: T2, MAGL; assay: competitive ABPP of peripheral tissues from KML29-treated rats; assay type: in vivo; conditions: 4 h
In short: as §2

[9] = system: carboxylesterase (CES) enzymes; assay: in vitro competitive ABPP in mouse lung proteomes; assay type: biochemical

## O=C(OC(C(F)(F)F)C(F)(F)F)N1CCC(C(O)(c2ccc3c(c2)OCO3)c2ccc3c(c2)OCO3)CC1 [KML29]
FAAH
  FAAH inhibition / cross-reactivity (gel-based ABPP): No inhibition of FAAH was detected; also recorded: complete selectivity for MAGL over FAAH
MAGL [1]; 20 mg kg^−1 i.p.
  decrease of brain 2-AG hydrolytic activity: 50%
MAGL [1]; 40 mg kg^−1 i.p.
  decrease of brain 2-AG hydrolytic activity: 80%
MAGL [2]
  inhibition of brain MAGL: > 90%
hMAGL
  IC50: 5.9 nM
MAGL [3]
  MAGL inhibition in peripheral tissues: near-complete blockade of MAGL
[4]
  dissolution in vehicles for p.o. (PEG) or i.p. [saline:emulphor:ethanol (18:1:1)] administration: Prolonged sonication and mild heating were also required
[5]
  brain AA levels: decrease proportionally with the elevations in 2-AG
  brain AEA, PEA, or OEA: without alteration
  elevations in brain 2-AG: approximately 10 fold
MAGL [6]; rat brain homogenates, competitive ABPP
  selectivity for rat MAGL relative to rat ABHD6: > 20 fold
MAGL [6]; rat brain serine hydrolase activities, full ABPP gel
  inhibitor concentrations with selective inhibition of MAGL: ≤ 1 µM
MAGL [6]; read-out: IC50 (95% CI), rat MAGL, competitive ABPP, rat brain membrane proteome
  IC50: 43 nM
MAGL [7]; 5 mg kg^−1 p.o.
  blockade of MAGL activity in brain: partial inhibition
MAGL [7]; 20 mg kg^−1 p.o.
  blockade of MAGL activity in brain: maximal inhibition
MAGL [7]; mice, single oral dose 20 mg kg^−1
  time until which brain MAGL inhibition was sustained: 12 to 24 h
MAGL [7]; mice, single oral dose 20 mg kg^−1, earliest time point tested
  time post-administration of maximal inhibition of brain MAGL: ≤ 1 h
MAGL [8]; 5 mg kg^−1 i.p.
  MAGL inhibition in lung and spleen: complete MAGL inhibition
MAGL [8]; 20 mg kg^−1 i.p.
  MAGL inhibition in liver: complete MAGL inhibition
[9]
  cross-reactivity with CESs compared to JZL184: much less cross-reactivity with CESs

Reference: PMC3361572 (Chemistry & biology, 2012)
